Assay results as given in paper PMC9016318 (Cancer Research and Treatment : Official Journal of Korean …, 2021).
No end group written: not given here.

How the values were obtained:
Cal27 cells = experiment: CCK-8 cytotoxicity, Cal27 cells; assay type: cell-based, human; details: CCK-8, 64 μM, 24 hours
Method in brief: (§1)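 Cells were seeded in 96-well plates and cultured 24 h: Jurkat T at 4,000/well, Cal27 at 2,000/well. Test peptide was added at 1–64 μM for 24 h, then CCK-8 for 2 h, and absorbance was read at 450. Viability % = (sample − no-cell baseline with peptide)/(untreated control − no-cell blank) × 100. Data are mean±standard error of three separate experiments.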

ICIK cells = experiment: CCK-8 cytotoxicity, ICIK cells; assay type: cell-based, human; details: CCK-8, 64 μM, 24 hours
Method in brief: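 ICIK cells were human blood PBMCs, Ficoll-separated, held overnight at 4°C on anti-CD3 (OKT3, 10 μg/mL) coated dishes, then grown 10 days in RPMI 1640/10% FBS with IFN-γ 2000 U/mL and IL-2 10 ng/mL. They were seeded at 4,000/well and cultured 24 h. Test peptide at 1–64 μM was added for 24 h, then CCK-8 for 2 h, and absorbance read at 450. Viability was blank/baseline-corrected against untreated wells.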

Jurkat T cells = experiment: CCK-8 cytotoxicity, Jurkat T cells; assay type: cell-based, human; details: CCK-8, 64 μM, 24 hours
Method in brief: as §1

[1] = biological target: human recombinant PD-1 protein (human, UniProt Q15116); experiment: SPR
human recombinant PD-1 protein, sequence (Q15116 25-170): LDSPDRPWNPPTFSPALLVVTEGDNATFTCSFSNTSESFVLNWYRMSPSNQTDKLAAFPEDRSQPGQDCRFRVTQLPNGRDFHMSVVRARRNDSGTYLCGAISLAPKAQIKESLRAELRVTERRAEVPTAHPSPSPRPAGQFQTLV

Row | Molecule | cytotoxicity to stimulated Cal27 cells (Cal27 cells) | cytotoxicity to ICIK cells (ICIK cells) | cytotoxicity to Jurkat T cells (Jurkat T cells) | Kd [1] [µM]
1 | SRLKEIANSPTQFWRMVARNTLGNGAKQSLNIEHARL [nABP284] | not directly cytotoxic | not directly cytotoxic | not directly cytotoxic | –
2 | SRLKEIANSPTQFWRMVARNTLGNGAKQSLNIEHARL [nABP284] | – | – | – | 11.8
